Measurements from ChEMBL document CHEMBL1140647, “Synthesis and evaluation of potent and selective beta3 adrenergic receptor agonists containing heterobiaryl carboxylic acids” (Bioorg Med Chem Lett, 2007).

Test system: Mus musculus
Assay: Reduction of glucose level in db/db mouse serum at 0.1 mg/kg, po bid for 14 days
Type: functional
Settings: not given
How it was run: (§1)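 Male db/db mice, 60 days old at the start of dosing, 10 per group. Dosed by oral gavage twice daily for 14 days in 0.025 M methanesulfonic acid vehicle, with dosing solutions prepared fresh daily. Day 0 baseline taken from 10 exsanguinated mice. Mice were sacrificed on days 7 and 14, and serum glucose was measured on an automated chemistry analyzer against vehicle-treated mice.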

SMILES | Activity
O=C(O)c1ccoc1-c1cccc(NCCNC[C@H](O)c2cccc(Cl)c2)c1 | 255 mg/dL

Test system: Mus musculus
Assay: Reduction of glucose level in db/db mouse serum at 0.03 mg/kg, po bid for 14 days
Type: functional
Settings: not given
How it was run: as §1

SMILES | Activity
O=C(O)c1ccoc1-c1cccc(NCCNC[C@H](O)c2cccc(Cl)c2)c1 | 376 mg/dL

Test system: not listed separately
Assay: Half life in dog at 0.2 mg/kg, iv
Type: ADME, organism-based, Canis lupus familiaris
Set-up: dose 0.2 mg/kg, route intravenous
Settings: in vivo
How it was run: (§2)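 Single intravenous dose of 0.2 mg/kg. Plasma drug levels measured by LC–MS/MS, and clearance and half-life derived from them.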

SMILES | half-life
O=C(O)c1ccsc1-c1cccc(NCCNC[C@H](O)c2cccc(Cl)c2)c1 | 1.6 h
C[C@H](CNc1cccc(-c2sccc2C(=O)O)c1)NC[C@H](O)c1cccc(Cl)c1 | ≤ 1 h
C[C@H](CNc1cccc(-c2occc2C(=O)O)c1)NC[C@H](O)c1cccc(Cl)c1 | ≤ 1 h
C[C@H](CNc1ccc(-c2occc2C(=O)O)cc1)NC[C@H](O)c1cccc(Cl)c1 | ≤ 1 h
C[C@H](CNc1cccc(-c2nc(C(=O)O)cs2)c1)NC[C@H](O)c1cccc(Cl)c1 | ≤ 1 h
C[C@H](CNc1ccc(-c2ocnc2C(=O)O)cc1)NC[C@H](O)c1cccc(Cl)c1 | ≤ 1 h
O=C(O)c1ccoc1-c1cccc(NCCNC[C@H](O)c2cccc(Cl)c2)c1 | 6.1 h
C[C@H](CNc1cccc(-c2ocnc2C(=O)O)c1)NC[C@H](O)c1cccc(Cl)c1 | ≤ 1 h

Test system: not listed separately
Assay: Plasma clearance in dog at 0.2 mg/kg, iv
Type: ADME, organism-based, Canis lupus familiaris
Set-up: dose 0.2 mg/kg, route intravenous
Settings: not given
How it was run: as §2

SMILES | clearance
O=C(O)c1ccsc1-c1cccc(NCCNC[C@H](O)c2cccc(Cl)c2)c1 | 1.5 mL/min/kg
C[C@H](CNc1cccc(-c2sccc2C(=O)O)c1)NC[C@H](O)c1cccc(Cl)c1 | 5.3 mL/min/kg
C[C@H](CNc1cccc(-c2occc2C(=O)O)c1)NC[C@H](O)c1cccc(Cl)c1 | 5.3 mL/min/kg
C[C@H](CNc1ccc(-c2occc2C(=O)O)cc1)NC[C@H](O)c1cccc(Cl)c1 | 5.3 mL/min/kg
C[C@H](CNc1cccc(-c2nc(C(=O)O)cs2)c1)NC[C@H](O)c1cccc(Cl)c1 | 5.3 mL/min/kg
C[C@H](CNc1ccc(-c2ocnc2C(=O)O)cc1)NC[C@H](O)c1cccc(Cl)c1 | 5.3 mL/min/kg
O=C(O)c1ccoc1-c1cccc(NCCNC[C@H](O)c2cccc(Cl)c2)c1 | 0.65 mL/min/kg
C[C@H](CNc1cccc(-c2ocnc2C(=O)O)c1)NC[C@H](O)c1cccc(Cl)c1 | 5.3 mL/min/kg

Molecular target: T1, Beta-1 adrenergic receptor (Homo sapiens, UniProt P08588)
Assay: Agonist activity at human beta-1 adrenergic receptor expressed in CHO cells assessed as cAMP accumulation
Type: functional, cell-based
Settings: not given
How it was run: (§3)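 cAMP accumulation measured in CHO cells expressing the cloned human receptor subtype. Potency given as pEC50; Emax is the fitted maximal response of the concentration-response, expressed as percent of the maximal response to R-(−)-isoproterenol. Values are from n ≥ 3 experiments unless noted (some n = 2), with standard deviation within 10%.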
Target sequence in this assay (P08588 whole entry): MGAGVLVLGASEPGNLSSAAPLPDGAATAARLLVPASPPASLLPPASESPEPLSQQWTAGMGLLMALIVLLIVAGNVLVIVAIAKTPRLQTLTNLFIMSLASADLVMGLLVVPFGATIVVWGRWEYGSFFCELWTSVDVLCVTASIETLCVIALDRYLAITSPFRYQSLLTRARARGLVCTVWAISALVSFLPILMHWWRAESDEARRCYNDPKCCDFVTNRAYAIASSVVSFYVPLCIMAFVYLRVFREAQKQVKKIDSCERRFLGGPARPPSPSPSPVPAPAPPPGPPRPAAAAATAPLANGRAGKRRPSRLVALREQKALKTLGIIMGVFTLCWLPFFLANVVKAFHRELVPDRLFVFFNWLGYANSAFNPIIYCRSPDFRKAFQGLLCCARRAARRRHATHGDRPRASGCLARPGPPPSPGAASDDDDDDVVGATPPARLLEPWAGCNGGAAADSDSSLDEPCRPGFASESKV

SMILES | EC50
O=C(O)c1ccsc1-c1cccc(NCCNC[C@H](O)c2cccc(Cl)c2)c1 | 3980 nM
C[C@H](CNc1cccc(-c2sccc2C(=O)O)c1)NC[C@H](O)c1cccc(Cl)c1 | 1260 nM
C[C@H](CNc1cccc(-c2occc2C(=O)O)c1)NC[C@H](O)c1cccc(Cl)c1 | 100 nM
C[C@H](CNc1ccc(-c2occc2C(=O)O)cc1)NC[C@H](O)c1cccc(Cl)c1 | 20 nM
C[C@H](CNc1cccc(-c2nc(C(=O)O)cs2)c1)NC[C@H](O)c1cccc(Cl)c1 | 79.4 nM
C[C@H](CNc1ccc(-c2ocnc2C(=O)O)cc1)NC[C@H](O)c1cccc(Cl)c1 | 25.1 nM
O=C(O)c1ccoc1-c1cccc(NCCNC[C@H](O)c2cccc(Cl)c2)c1 | 5010 nM
C[C@H](CNc1cccc(-c2ocnc2C(=O)O)c1)NC[C@H](O)c1cccc(Cl)c1 | 398 nM

Species on record: Homo sapiens
Assay: Selectivity ratio of pEC50 for human beta-3 adrenergic receptor over beta-1 adrenergic receptor
Settings: not given
How it was run: (§4)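 Ratio of […]. pEC50 values come from cAMP accumulation in CHO cells expressing cloned human β1, β2 or β3 receptors.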

SMILES | Selectivity ratio
O=C(O)c1ccsc1-c1cccc(NCCNC[C@H](O)c2cccc(Cl)c2)c1 | 3200
C[C@H](CNc1cccc(-c2sccc2C(=O)O)c1)NC[C@H](O)c1cccc(Cl)c1 | 20000
C[C@H](CNc1cccc(-c2occc2C(=O)O)c1)NC[C@H](O)c1cccc(Cl)c1 | 400
C[C@H](CNc1ccc(-c2occc2C(=O)O)cc1)NC[C@H](O)c1cccc(Cl)c1 | 63
C[C@H](CNc1cccc(-c2nc(C(=O)O)cs2)c1)NC[C@H](O)c1cccc(Cl)c1 | 100
C[C@H](CNc1ccc(-c2ocnc2C(=O)O)cc1)NC[C@H](O)c1cccc(Cl)c1 | 20
O=C(O)c1ccoc1-c1cccc(NCCNC[C@H](O)c2cccc(Cl)c2)c1 | 630
C[C@H](CNc1cccc(-c2ocnc2C(=O)O)c1)NC[C@H](O)c1cccc(Cl)c1 | 100

Test system: Mus musculus
Assay: Reduction of glucose level in db/db mouse serum at 0.3 mg/kg, po bid for 14 days
Type: functional
Settings: not given
How it was run: as §1

SMILES | Activity
O=C(O)c1ccoc1-c1cccc(NCCNC[C@H](O)c2cccc(Cl)c2)c1 | 191 mg/dL

Species on record: Homo sapiens
Assay: Selectivity ratio of pEC50 for human beta3 adrenergic receptor over beta-2 adrenergic receptor
Settings: not given
How it was run: as §4

SMILES | Selectivity ratio
O=C(O)c1ccsc1-c1cccc(NCCNC[C@H](O)c2cccc(Cl)c2)c1 | 4000
C[C@H](CNc1cccc(-c2sccc2C(=O)O)c1)NC[C@H](O)c1cccc(Cl)c1 | 13000
C[C@H](CNc1cccc(-c2occc2C(=O)O)c1)NC[C@H](O)c1cccc(Cl)c1 | 500
C[C@H](CNc1ccc(-c2occc2C(=O)O)cc1)NC[C@H](O)c1cccc(Cl)c1 | 250
C[C@H](CNc1cccc(-c2nc(C(=O)O)cs2)c1)NC[C@H](O)c1cccc(Cl)c1 | 200
C[C@H](CNc1ccc(-c2ocnc2C(=O)O)cc1)NC[C@H](O)c1cccc(Cl)c1 | 320
O=C(O)c1ccoc1-c1cccc(NCCNC[C@H](O)c2cccc(Cl)c2)c1 | 320
C[C@H](CNc1cccc(-c2ocnc2C(=O)O)c1)NC[C@H](O)c1cccc(Cl)c1 | 79

Molecular target: T2, Beta-2 adrenergic receptor (Homo sapiens, UniProt P07550)
Assay: Agonist activity at human beta-2 adrenergic receptor expressed in CHO cells assessed as cAMP accumulation
Type: functional, cell-based
Settings: not given
How it was run: as §3
Target sequence in this assay (P07550 whole entry): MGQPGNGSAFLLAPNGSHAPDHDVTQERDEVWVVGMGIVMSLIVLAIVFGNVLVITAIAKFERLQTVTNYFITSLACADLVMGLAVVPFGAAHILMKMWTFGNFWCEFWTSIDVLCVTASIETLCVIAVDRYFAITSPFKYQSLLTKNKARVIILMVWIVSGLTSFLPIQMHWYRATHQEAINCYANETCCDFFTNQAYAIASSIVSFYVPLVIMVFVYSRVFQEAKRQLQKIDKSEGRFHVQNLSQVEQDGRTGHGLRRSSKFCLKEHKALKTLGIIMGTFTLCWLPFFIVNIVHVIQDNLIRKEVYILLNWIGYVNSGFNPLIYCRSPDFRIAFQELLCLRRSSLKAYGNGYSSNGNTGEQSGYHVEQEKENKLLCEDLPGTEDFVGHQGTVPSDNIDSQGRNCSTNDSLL

SMILES | EC50
O=C(O)c1ccsc1-c1cccc(NCCNC[C@H](O)c2cccc(Cl)c2)c1 | 5010 nM
C[C@H](CNc1cccc(-c2sccc2C(=O)O)c1)NC[C@H](O)c1cccc(Cl)c1 | 794 nM
C[C@H](CNc1cccc(-c2occc2C(=O)O)c1)NC[C@H](O)c1cccc(Cl)c1 | 126 nM
C[C@H](CNc1ccc(-c2occc2C(=O)O)cc1)NC[C@H](O)c1cccc(Cl)c1 | 79.4 nM
C[C@H](CNc1cccc(-c2nc(C(=O)O)cs2)c1)NC[C@H](O)c1cccc(Cl)c1 | 158 nM
C[C@H](CNc1ccc(-c2ocnc2C(=O)O)cc1)NC[C@H](O)c1cccc(Cl)c1 | 398 nM
O=C(O)c1ccoc1-c1cccc(NCCNC[C@H](O)c2cccc(Cl)c2)c1 | 2510 nM
C[C@H](CNc1cccc(-c2ocnc2C(=O)O)c1)NC[C@H](O)c1cccc(Cl)c1 | 316 nM

Molecular target: T1, Beta-1 adrenergic receptor
Assay: Agonist activity at human beta-1 adrenergic receptor expressed in CHO cells assessed as cAMP accumulation relative to R-(-)-isoproterenol
Type: functional, cell-based
Settings: not given
How it was run: as §3
Target sequence in this assay (P08588 whole entry, looked up): as the sequence (P08588 whole entry) above

SMILES | Emax
O=C(O)c1ccsc1-c1cccc(NCCNC[C@H](O)c2cccc(Cl)c2)c1 | < 2%
C[C@H](CNc1cccc(-c2sccc2C(=O)O)c1)NC[C@H](O)c1cccc(Cl)c1 | < 7%
C[C@H](CNc1cccc(-c2occc2C(=O)O)c1)NC[C@H](O)c1cccc(Cl)c1 | 14%
C[C@H](CNc1ccc(-c2occc2C(=O)O)cc1)NC[C@H](O)c1cccc(Cl)c1 | 18%
C[C@H](CNc1cccc(-c2nc(C(=O)O)cs2)c1)NC[C@H](O)c1cccc(Cl)c1 | 21%
C[C@H](CNc1ccc(-c2ocnc2C(=O)O)cc1)NC[C@H](O)c1cccc(Cl)c1 | 24%
O=C(O)c1ccoc1-c1cccc(NCCNC[C@H](O)c2cccc(Cl)c2)c1 | < 5%
C[C@H](CNc1cccc(-c2ocnc2C(=O)O)c1)NC[C@H](O)c1cccc(Cl)c1 | 14%

Test system: Mus musculus
Assay: Reduction of glucose level in db/db mouse serum at 1 mg/kg, po bid for 14 days
Type: functional
Settings: not given
How it was run: as §1

SMILES | Activity
O=C(O)c1ccoc1-c1cccc(NCCNC[C@H](O)c2cccc(Cl)c2)c1 | 183 mg/dL

Molecular target: T3, Beta-3 adrenergic receptor (Homo sapiens, UniProt P13945)
Assay: Agonist activity at human beta-3 adrenergic receptor expressed in CHO cells assessed as cAMP accumulation
Type: functional, cell-based
Settings: not given
How it was run: as §3
Target sequence in this assay (P13945 whole entry): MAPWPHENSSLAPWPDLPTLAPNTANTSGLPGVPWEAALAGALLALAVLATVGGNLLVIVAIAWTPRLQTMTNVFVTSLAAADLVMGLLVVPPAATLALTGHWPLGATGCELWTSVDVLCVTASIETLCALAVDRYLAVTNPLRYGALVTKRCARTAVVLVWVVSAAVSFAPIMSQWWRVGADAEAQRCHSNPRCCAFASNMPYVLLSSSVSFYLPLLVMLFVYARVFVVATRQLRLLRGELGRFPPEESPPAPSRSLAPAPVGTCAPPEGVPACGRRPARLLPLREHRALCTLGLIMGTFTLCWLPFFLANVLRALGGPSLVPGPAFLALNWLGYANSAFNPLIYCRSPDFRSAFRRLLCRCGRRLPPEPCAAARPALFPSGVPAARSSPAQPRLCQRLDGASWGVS

SMILES | EC50
O=C(O)c1ccsc1-c1cccc(NCCNC[C@H](O)c2cccc(Cl)c2)c1 | 1.26 nM
C[C@H](CNc1cccc(-c2sccc2C(=O)O)c1)NC[C@H](O)c1cccc(Cl)c1 | 0.0631 nM
C[C@H](CNc1cccc(-c2occc2C(=O)O)c1)NC[C@H](O)c1cccc(Cl)c1 | 0.251 nM
C[C@H](CNc1ccc(-c2occc2C(=O)O)cc1)NC[C@H](O)c1cccc(Cl)c1 | 0.316 nM
C[C@H](CNc1cccc(-c2nc(C(=O)O)cs2)c1)NC[C@H](O)c1cccc(Cl)c1 | 0.794 nM
C[C@H](CNc1ccc(-c2ocnc2C(=O)O)cc1)NC[C@H](O)c1cccc(Cl)c1 | 1.26 nM
O=C(O)c1ccoc1-c1cccc(NCCNC[C@H](O)c2cccc(Cl)c2)c1 | 7.94 nM
C[C@H](CNc1cccc(-c2ocnc2C(=O)O)c1)NC[C@H](O)c1cccc(Cl)c1 | 3.98 nM

Molecular target: T2, Beta-2 adrenergic receptor
Assay: Agonist activity at human beta-2 adrenergic receptor expressed in CHO cells assessed as cAMP accumulation relative to R-(-)-isoproterenol
Type: functional, cell-based
Settings: not given
How it was run: as §3
Target sequence in this assay (P07550 whole entry, looked up): as the sequence (P07550 whole entry) above

SMILES | Emax
O=C(O)c1ccsc1-c1cccc(NCCNC[C@H](O)c2cccc(Cl)c2)c1 | < 5%
C[C@H](CNc1cccc(-c2sccc2C(=O)O)c1)NC[C@H](O)c1cccc(Cl)c1 | 9%
C[C@H](CNc1cccc(-c2occc2C(=O)O)c1)NC[C@H](O)c1cccc(Cl)c1 | 38%
C[C@H](CNc1ccc(-c2occc2C(=O)O)cc1)NC[C@H](O)c1cccc(Cl)c1 | 36%
C[C@H](CNc1cccc(-c2nc(C(=O)O)cs2)c1)NC[C@H](O)c1cccc(Cl)c1 | 48%
C[C@H](CNc1ccc(-c2ocnc2C(=O)O)cc1)NC[C@H](O)c1cccc(Cl)c1 | 55%
O=C(O)c1ccoc1-c1cccc(NCCNC[C@H](O)c2cccc(Cl)c2)c1 | < 5%
C[C@H](CNc1cccc(-c2ocnc2C(=O)O)c1)NC[C@H](O)c1cccc(Cl)c1 | 49%

Molecular target: T3, Beta-3 adrenergic receptor
Assay: Agonist activity at human beta-3 adrenergic receptor expressed in CHO cells assessed as cAMP accumulation relative to R-(-)-isoproterenol
Type: functional, cell-based
Settings: not given
How it was run: as §3
Target sequence in this assay (P13945 whole entry, looked up): as the sequence (P13945 whole entry) above

SMILES | Emax
O=C(O)c1ccsc1-c1cccc(NCCNC[C@H](O)c2cccc(Cl)c2)c1 | 103%
C[C@H](CNc1cccc(-c2sccc2C(=O)O)c1)NC[C@H](O)c1cccc(Cl)c1 | 85%
C[C@H](CNc1cccc(-c2occc2C(=O)O)c1)NC[C@H](O)c1cccc(Cl)c1 | 87%
C[C@H](CNc1ccc(-c2occc2C(=O)O)cc1)NC[C@H](O)c1cccc(Cl)c1 | 85%
C[C@H](CNc1cccc(-c2nc(C(=O)O)cs2)c1)NC[C@H](O)c1cccc(Cl)c1 | 97%
C[C@H](CNc1ccc(-c2ocnc2C(=O)O)cc1)NC[C@H](O)c1cccc(Cl)c1 | 90%
O=C(O)c1ccoc1-c1cccc(NCCNC[C@H](O)c2cccc(Cl)c2)c1 | 91%
C[C@H](CNc1cccc(-c2ocnc2C(=O)O)c1)NC[C@H](O)c1cccc(Cl)c1 | 102%
